{"data": "Experimental data gathered from unrelated publications", "organism": "Candida albicans", "effect on": "microbial growth", "method": "broth dilution", "note": "Each line is one published result; the experiments were not run side by side."}
{"SMILES": "Cc1ccc(N=Nc2c(N)nn3c(-c4ccc(Cl)cc4Cl)cc(-c4ccc(OCc5ccccc5)cc4)nc23)cc1", "strain": "ATCC10231", "MIC": "31.3 µg/mL"}
{"SMILES": "C=CC(=O)ON=C1C=CC(=C(C#N)c2ccccc2)C=C1", "strain": "ATCC10231", "time": "48 h", "MIC": "2 µg/mL"}
{"SMILES": "OC(Cn1cncn1)(Cn1cncn1)c1ccc(F)cc1F", "strain": "ATCC90028", "time": "48 h", "MIC": "8 µg/mL"}
{"SMILES": "C/C(=N\\N=C(/C)c1c(O)c2ccccc2oc1=O)c1c(O)c2ccccc2oc1=O", "time": "48 h", "MIC": "125 µg/mL"}
{"SMILES": "CC(=O)ON=C1C=CC(=C(C#N)c2ccccc2)C=C1", "strain": "ATCC10231", "time": "48 h", "MIC": "2 µg/mL"}
{"SMILES": "CC(=O)C1=NN(c2ccc([N+](=O)[O-])cc2)C(=C(C#N)C(=O)c2ccc(Nc3cnccn3)cc2)S1", "strain": "ATCC10231", "MIC": "6.25 µg/mL"}
{"SMILES": "CC(C)c1ccc(/C=C2\\N=C(SCC(=O)O)N(c3ccccc3)C2=O)cc1", "strain": "ATCC10 ATCC10231", "MIC": "21 µg/mL"}
{"SMILES": "COc1ccc(N=Nc2c(N)nn3c(-c4ccc(C)cc4)cc(-c4ccc(OCc5ccccc5)cc4)nc23)cc1", "strain": "ATCC10231", "MIC": "62.5 µg/mL"}
{"SMILES": "COc1ccc(N2N=C(C(=O)c3ccc(Nc4cnccn4)cc3)SC2=C(C#N)C#N)cc1", "strain": "ATCC10231", "MIC": "12.5 µg/mL"}
{"SMILES": "C#CCON=C1C=CC(=C(C#N)c2ccccc2)C=C1", "strain": "ATCC10231", "time": "48 h", "MIC": "32 µg/mL"}
{"SMILES": "CCn1c2ccccc2c2cc(CNC)ccc21", "strain": "SN152", "time": "24 h", "MIC": "64 µg/mL"}
{"SMILES": "C/C(=N\\NC(=O)/N=C(\\C)c1c(O)c2ccccc2oc1=O)c1c(O)c2ccccc2oc1=O", "time": "48 h", "MIC": "31.2 µg/mL"}
{"SMILES": "CC(=O)N1CCN(c2ccc(OCC3COC(Cn4ccnc4)(c4ccc(Cl)cc4Cl)O3)cc2)CC1 (centres unmarked)", "strain": "14936", "time": "48 h", "MIC": "2 µM"}
{"SMILES": "OC(Cn1cncn1)(Cn1cncn1)c1ccc(F)cc1F", "strain": "8", "time": "24 h", "MIC": "1 µg/mL"}
{"SMILES": "N#CC(C#N)=C1SC(C(=O)c2ccc(Nc3cnccn3)cc2)=NN1c1ccc([N+](=O)[O-])cc1", "strain": "ATCC10231", "MIC": "12.5 µg/mL"}
{"SMILES": "N#CC(=C1C=CC(=NOC(=O)c2ccccc2)C=C1)c1ccccc1", "strain": "ATCC10231", "time": "48 h", "MIC": "256 µg/mL"}
{"SMILES": "Nc1nn2c(-c3ccco3)cc(-c3ccc(OCc4ccccc4)cc3)nc2c1N=Nc1ccc(F)cc1", "strain": "ATCC10231", "MIC": "125 µg/mL"}
{"SMILES": "C/C(=N\\CCNCC/N=C(\\C)c1c(O)c2ccccc2oc1=O)c1c(O)c2ccccc2oc1=O", "time": "48 h", "MIC": "7.81 µg/mL"}
{"SMILES": "CC(=O)N1CCN(c2ccc(OCC3COC(Cn4ccnc4)(c4ccc(Cl)cc4Cl)O3)cc2)CC1 (centres unmarked)", "strain": "ATCC10231", "MIC": "1.95 µg/mL"}
{"SMILES": "C/C(=N\\c1nc(N)nc(/N=C(\\C)c2c(O)c3ccccc3oc2=O)n1)c1c(O)c2ccccc2oc1=O", "time": "48 h", "MIC": "62.5 µg/mL"}
{"SMILES": "C[C@@H]1[C@H](O)[C@@H](C)/C=C/C=C/C=C/C=C/C=C/C=C/C=C/[C@H](O[C@@H]2O[C@H](C)[C@@H](O)[C@H](N)[C@@H]2O)C[C@@H]2O[C@](O)(C[C@@H](O)C[C@@H](O)[C@H](O)CC[C@@H](O)C[C@@H](O)CC(=O)O[C@H]1C)C[C@H](O)[C@H]2C(=O)O", "strain": "17546", "time": "48 h", "MIC": "< 0.25 µM"}
{"SMILES": "C/C(=N\\CCNCCNCC/N=C(\\C)c1c(O)c2ccccc2oc1=O)c1c(O)c2ccccc2oc1=O", "time": "48 h", "MIC": "15.6 µg/mL"}
{"SMILES": "Cc1ccc(-c2cc(-c3ccc(OCc4ccccc4)cc3)nc3c(N=Nc4ccc(F)cc4)c(N)nn23)cc1", "strain": "ATCC10231", "MIC": "62.5 µg/mL"}
{"SMILES": "C[C@@H]1[C@H](O)[C@@H](C)/C=C/C=C/C=C/C=C/C=C/C=C/C=C/[C@H](O[C@@H]2O[C@H](C)[C@@H](O)[C@H](N)[C@@H]2O)C[C@@H]2O[C@](O)(C[C@@H](O)C[C@@H](O)[C@H](O)CC[C@@H](O)C[C@@H](O)CC(=O)O[C@H]1C)C[C@H](O)[C@H]2C(=O)O", "strain": "ATCC10231", "time": "48 h", "MIC": "2 µg/mL"}
{"SMILES": "OC(Cn1cncn1)(Cn1cncn1)c1ccc(F)cc1F", "strain": "SP3903", "time": "48 h", "MIC": "4 µM"}
{"SMILES": "N#CC(C#N)=C1SC(C(=O)c2ccc(Nc3cnccn3)cc2)=NN1c1ccccc1", "strain": "ATCC10231", "MIC": "100 µg/mL"}
